# “Also recorded” adds a separate entry of the source. Marks after values point to notes of the source that are not given here.
# What was measured:
# CD1 mice [1] = experiment: radiant heat tail flick analgesia; type: in vivo, mouse; settings: for tail flick analgesia (CI), ED50 / antinociception in vivo (in words): sc; for tail flick analgesia (CI), ED50: 30 min after dosing, mice, 95% CI or ± SEM; for antinociception in vivo (in words) / fold higher analgesic potency than morphine: tail flick; for fold higher analgesic potency than morphine: systemic (sc)
# mouse DOR-1 = mouse DOR-1 (Mus musculus, UniProt P32300); experiment: [125I]BNtxA competition binding, CHO cell membranes, DOR-1; settings: for fold higher DOR-1 affinity than corresponding 14-OH-epoxymorphinan analog: 6 vs 19, 16 vs 1, 17 vs 20; for selectivity for DOR-1 over 6TM/E11 sites: ratio of Ki; for Ki: read-out: Ki DOR-1, [125I]BNtxA 0.1 nM, CHO membranes, mouse DOR-1
# How it was run: (§1)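 Membranes from CHO cells stably expressing the murine receptor clone, with no blockers, were incubated for 90 min at 25 °C in 50 mM potassium phosphate buffer (pH 7.4) with 5 mM MgSO4. Samples were then filtered on glass-fiber filters and washed with ice-cold 50 mM Tris-HCl (pH 7.4). Nonspecific binding was set with levallorphan 8 μM. Ki came from nonlinear regression. The 6TM/E11 comparison used mouse whole-brain membranes with CTAP, U50,488H and DPDPE, each at 200 nM.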
# mouse MOR-1 = mouse MOR-1 (Mus musculus, UniProt P42866); experiment: [125I]BNtxA competition binding, CHO cell membranes, MOR-1; settings: for fold higher MOR-1 affinity than corresponding 14-OH-epoxymorphinan analog: 6 vs 19, 16 vs 1, 17 vs 20; for selectivity for MOR-1 over 6TM/E11 sites: ratio of Ki; for Ki: read-out: Ki MOR-1, [125I]BNtxA 0.1 nM, CHO membranes, mouse MOR-1
# How it was run: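 Mouse MOR-1 clone stably expressed in CHO cells; membranes incubated 90 min at 25 °C in 50 mM potassium phosphate buffer, pH 7.4, with 5 mM MgSO4, no blockers. Filtration through glass-fibre filters, three washes with ice-cold 50 mM Tris-HCl, pH 7.4. Nonspecific binding with 8 μM levallorphan, subtracted from total. Ki by nonlinear regression. Protein measured by Lowry method.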
# mouse KOR-1 = mouse KOR-1 (Mus musculus, UniProt P33534); experiment: [125I]BNtxA competition binding, CHO cell membranes, KOR-1; settings: for fold higher KOR-1 affinity than corresponding 14-OH-epoxymorphinan analog: 6 vs 19, 16 vs 1, 17 vs 20; for selectivity for KOR-1 over 6TM/E11 sites: ratio of Ki; for Ki: read-out: Ki KOR-1, [125I]BNtxA 0.1 nM, CHO membranes, mouse KOR-1
# How it was run: as §1
# 6TM/E11 = 6TM/E11 (Mus musculus, UniProt P42866); type: binding; settings: for fold lower 6TM/E11 affinity than 1: compared with 1; for Ki: read-out: Ki 6TM/E11, [125I]BNtxA 0.1 nM, mouse brain, CTAP, DPDPE, U50,488 blockers at 200 nM
# How it was run: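 Membrane homogenates of whole brain from wild-type mice. Blockers at 200 nM: CTAP for MOR-1, U50,488H for KOR-1 and DPDPE for DOR-1.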
# CD1 mice [2] = settings: cited from earlier work
# mice = experiment: conditioned place preference/aversion; type: in vivo, mouse; settings: 2 days; for place conditioning response to drug alone: 16 1 mg/kg sc, morphine 10 mg/kg ip, U50,488 30 mg/kg ip, cocaine 10 mg/kg sc; for effect of pretreatment on cocaine-conditioned place preference: 16 1 mg/kg sc 10 min prior to cocaine 10 mg/kg sc
# MOR-1 = MOR-1 (Mus musculus, UniProt P42866)
# DOR-1 = DOR-1 (Mus musculus, UniProt P32300)
# [3] = doses 30 times the antinociceptive ED50
# [4] = system: C57BL/6J, MOR-1 KO or KOR-1 KO mice; settings: C57BL/6J mice, sc
# KOR-1 = KOR-1 (Mus musculus, UniProt P33534); experiment: [35S]GTPγS binding assay, KOR-1; type: biochemical
smiles,measurement,setting,value
"C=CCN1CC[C@]23c4c5ccc(O)c4O[C@H]2[C@H](NC(=O)c2cccc(I)c2)C=C[C@H]3[C@H]1C5 [Compound 17, 17-Allyl-3-hydroxy-4,5α-epoxy-7,8-en-6-β-[(3′-iodo)benzamido]-morphinan]","tail flick analgesia (CI), ED50",CD1 mice [1],"0.53 (0.45, 0.59) mg/kg"
same,antinociception in vivo (in words),CD1 mice [1],equipotent to both 1 and 20
same,fold higher DOR-1 affinity than corresponding 14-OH-epoxymorphinan analog,mouse DOR-1,6.7 fold
same,selectivity for DOR-1 over 6TM/E11 sites,mouse DOR-1,2 fold
same,Ki,mouse DOR-1,0.39 ± 0.0041 nM
same,fold higher MOR-1 affinity than corresponding 14-OH-epoxymorphinan analog,mouse MOR-1,6.5 fold
same,selectivity for MOR-1 over 6TM/E11 sites,mouse MOR-1,23 fold
same,Ki,mouse MOR-1,0.034 ± 0.006 nM
same,fold higher KOR-1 affinity than corresponding 14-OH-epoxymorphinan analog,mouse KOR-1,3.6 fold
same,selectivity for KOR-1 over 6TM/E11 sites,mouse KOR-1,35 fold
same,Ki,mouse KOR-1,0.022 ± 0.0043 nM
same,fold lower 6TM/E11 affinity than 1,6TM/E11,4.9 fold
same,fold lower 6TM/E11 affinity than 20,6TM/E11; compared with 20,3.1 fold
same,Ki,6TM/E11,0.78 ± 0.1 nM
"COc1ccc2c3c1O[C@H]1[C@H](NC(=O)c4cccc(I)c4)C=C[C@H]4[C@@H](C2)N(C)CC[C@@]341 [Compound 5, 17-Methyl-3-methoxy-4,5α-epoxy-7,8-en-6-β-[(3′-iodo)-benzamido]-morphinan]","tail flick analgesia (CI), ED50",CD1 mice [1],>10 mg/kg
same,Ki,mouse DOR-1,49 ± 6.4 nM
same,Ki,mouse MOR-1,1.2 ± 0.48 nM
same,Ki,mouse KOR-1,10 ± 3.5 nM
same,Ki,6TM/E11,61 ± 7.7 nM
"O=C(N[C@@H]1C=C[C@H]2[C@H]3Cc4ccc(O)c5c4[C@@]2(CCN3CCc2ccccc2)[C@H]1O5)c1cccc(I)c1 [Compound 15, 17-Phenethyl-3-hydroxy-4,5α-epoxy-7,8-en-6-β-[(3′-iodo)-benzamido]-morphinan]","tail flick analgesia (CI), ED50",CD1 mice [1],"1.3 (1.03, 2.2) mg/kg"
same,fold higher analgesic potency than morphine,CD1 mice [1],~ 3 fold
same,selectivity for DOR-1 over 6TM/E11 sites,mouse DOR-1,108 fold
same,Ki,mouse DOR-1,0.13 ± 0.032 nM
same,selectivity for MOR-1 over 6TM/E11 sites,mouse MOR-1,159 fold
same,Ki,mouse MOR-1,0.088 ± 0.028 nM
same,selectivity for KOR-1 over 6TM/E11 sites,mouse KOR-1,100 fold
same,Ki,mouse KOR-1,0.14 ± 0.022 nM
same,Ki,6TM/E11,14 ± 3.2 nM
"O=C(N[C@@H]1CC[C@@]2(O)[C@H]3Cc4ccc(O)c5c4[C@@]2(CCN3CC2CC2)[C@H]1O5)c1cccc(I)c1 [Compound 1, 3-Iodobenzoyl-β-naltrexamine, reference compound]",antinociception ED50,CD1 mice [2]; introduction,0.39 mg/kg
same,"tail flick analgesia (CI), ED50",CD1 mice [1],"0.39 (0.15, 0.58) mg/kg"
same,Ki,mouse DOR-1,0.24 ± 0.05 nM
same,Ki,mouse MOR-1,0.11 ± 0.02 nM
same,Ki,mouse KOR-1,0.03 ± 0.001 nM
same,Ki,6TM/E11,0.16 ± 0.04 nM
"COC(=O)[C@H]1[C@@H](OC(=O)c2ccccc2)C[C@@H]2CC[C@H]1N2C [cocaine, reference compound]",place conditioning response to drug alone,mice,significant place preference
"CN1CC[C@]23c4c5ccc(O)c4O[C@H]2[C@@H](O)C=C[C@H]3[C@H]1C5 [morphine, reference compound]","tail flick analgesia, ED50",CD1 mice [2],4.96 ± 0.96^f mg/kg
same,place conditioning response to drug alone,mice,significant conditioned place preference
"O=C(N[C@@H]1C=C[C@H]2[C@H]3Cc4ccc(O)c5c4[C@@]2(CCN3CC2CC2)[C@H]1O5)c1cccc(I)c1 [Compound 16, 17-Cyclopropylmethyl-3-hydroxy-4,5α-epoxy-7,8-en-6-β-[(3′-iodo)benzamido]-morphinan]",agonist efficacy at MOR-1 (in words),"MOR-1; [35S]GTPγS, listed as 16 (MP1104)",full agonist eficacy; also recorded: full agonism
same,EC50,"MOR-1; read-out: EC50 MOR-1, [35S]GTPγS stimulation",0.21 ± 0.03 nM
same,Emax (% stimulation) MOR-1,MOR-1; relative to DAMGO at 100 nM,103 ± 2.5 % stimulation
same,agonist efficacy at DOR-1 (in words),DOR-1; [35S]GTPγS,full agonist eficacy
same,EC50,"DOR-1; read-out: EC50 DOR-1, [35S]GTPγS stimulation",0.41 ± 0.11 nM
same,Emax (% stimulation) DOR-1,DOR-1; relative to DPDPE at 100 nM,88 ± 0.38 % stimulation
same,seizures,[3],not observed to produce seizures
same,"antinociception after pretreatment with NOP antagonist J-113,397","CD1 mice [1]; CD1 mice, 16 0.5 mg/kg sc, J-113,397 30 mg/kg sc 15 min before, listed as 16 (MP1104)",No change in the antinociceptive efiect; also recorded: insensitive
same,antinociception after pretreatment with DOR-1 antagonist NTI,"CD1 mice [1]; CD1 mice, 16 0.5 mg/kg sc, NTI 20 mg/kg sc 15 min before, listed as 16 (MP1104)",attenuated the antinociceptive effects; also recorded: partially antagonized
same,antinociception after pretreatment with both norBNI and NTI,"CD1 mice [1]; CD1 mice, 16 0.5 mg/kg sc, listed as 16 (MP1104)",fully prevented antinociception; also recorded: eliminated the antinociceptive response
same,antinociception after pretreatment with KOR-1 antagonist norBNI,"CD1 mice [1]; CD1 mice, 16 0.5 mg/kg sc, norBNI 10 mg/kg sc 24 h before, listed as 16 (MP1104)",attenuated the antinociceptive effects; also recorded: partially antagonized
same,antinociception after pretreatment with MOR-1 antagonist β-FNA,"CD1 mice [1]; CD1 mice, 16 0.5 mg/kg sc, β-FNA 40 mg/kg sc 24 h before, listed as 16 (MP1104)",did not alter anti-nociception; also recorded: insensitive
same,"tail flick analgesia (CI), ED50",CD1 mice [1],0.33 ± 0.09 mg/kg
same,fold higher analgesic potency than morphine,CD1 mice [1]; listed as 16 (MP1104),15 fold
same,fold higher analgesic potency than morphine,CD1 mice [1]; listed as MP1104,approximately 15 fold
same,effect of pretreatment on cocaine-conditioned place preference,mice; listed as 16 (MP1104),prevented significant place preference produced by cocaine; also recorded: prevented cocaine-conditioned place preference; also recorded: abolished cocaine preference; also recorded: effectively blocked cocaine-conditioned place preference
same,effect of pretreatment on cocaine-conditioned place preference,mice; listed as MP1104,prevented the reward behavior associated with cocaine
same,place conditioning response to drug alone,mice; listed as 16 (MP1104),neither conditioned place preference nor aversion; also recorded: did not produce conditioned place preference or aversion; also recorded: produced neither preference nor aversion; also recorded: lacks rewarding and dysphoric properties
same,place conditioning response to drug alone,mice; listed as MP1104,did not cause place aversion or preference
same,fold higher DOR-1 affinity than corresponding 14-OH-epoxymorphinan analog,mouse DOR-1,3 fold
same,selectivity for DOR-1 over 6TM/E11 sites,mouse DOR-1,6 fold
same,Ki,mouse DOR-1,0.08 ± 0.019 nM
same,antinociception ED50 (95% confidence interval),[4],0.22 (0.17–0.29) mg/kg
same,fold higher MOR-1 affinity than corresponding 14-OH-epoxymorphinan analog,mouse MOR-1,5 fold
same,selectivity for MOR-1 over 6TM/E11 sites,mouse MOR-1,22 fold
same,Ki,mouse MOR-1,0.021 ± 0.0034 nM
same,agonist efficacy at KOR-1 (in words),KOR-1; [35S]GTPγS,full agonist eficacy
same,EC50,"KOR-1; read-out: EC50 KOR-1, [35S]GTPγS stimulation",0.027 ± 0.002 nM
same,Emax (% stimulation) KOR-1,"KOR-1; relative to U50,488H at 100 nM",104 ± 2.3 % stimulation
same,fold higher KOR-1 affinity than corresponding 14-OH-epoxymorphinan analog,mouse KOR-1,4.7 fold
same,selectivity for KOR-1 over 6TM/E11 sites,mouse KOR-1,73 fold
same,Ki,mouse KOR-1,0.0064 ± 0.002 nM
same,fold lower 6TM/E11 affinity than 1,6TM/E11,3 fold
same,Ki,6TM/E11,0.47 ± 0.009 nM
"CN1CC[C@]23c4c5ccc(O)c4O[C@H]2[C@H](NC(=O)c2cccc(I)c2)C=C[C@H]3[C@H]1C5 [Compound 6, 17-Methyl-3-hydroxy-4,5α-epoxy-7,8-en-6-β-[(3′-iodo)-benzamido]-morphinan]","tail flick analgesia (CI), ED50",CD1 mice [1],"6.31 (4.6, 8.5) mg/kg"
same,antinociception in vivo (in words),CD1 mice [1],potent antinociception
same,fold higher DOR-1 affinity than corresponding 14-OH-epoxymorphinan analog,mouse DOR-1,3 fold
same,Ki,mouse DOR-1,0.88 ± 0.08 nM
same,fold higher MOR-1 affinity than corresponding 14-OH-epoxymorphinan analog,mouse MOR-1,26 fold
same,Ki,mouse MOR-1,0.037 ± 0.0051 nM
same,fold higher KOR-1 affinity than corresponding 14-OH-epoxymorphinan analog,mouse KOR-1,224 fold
same,Ki,mouse KOR-1,0.21 ± 0.046 nM
same,Ki,6TM/E11,27 ± 18 nM

# Reference: article PMC4651729 (ACS chemical neuroscience, 2015)
